In paper PMC3604071 (Nature chemical biology, 2013):
“Also recorded” adds a separate entry of the source.

Legend:
[1] = tested on: Shh signaling (Gli1 activation) in NIH 3T3 cells; assay: Gli-responsive luciferase reporter assay in Shh-transfected NIH 3T3 cells; format: cell-based; details: for Gli-responsive luciferase activation (FL/RL ratio): NIH 3T3 cells cotransfected with Shh, 10 μM, 24 h
How it was run: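 NIH 3T3 cells cotransfected with pRL-TK, 8XGliBS-firefly luciferase (or mutant reporter) and Shh plasmids. Seeded 24 h later at 1×10^6 cells/well and grown to confluence. Treated 24 h with DMSO or 10 μM test compound. Firefly and Renilla luciferase measured in lysates; FL/RL ratio normalized to DMSO-treated cells.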

Hhat = Hhat (Homo sapiens, UniProt Q5VTY9); assay: RU-SKI 43 inhibition kinetics with purified Hhat and ShhN; format: biochemical; details: Ki with respect to 125I-iodo-palmitoylCoA, noncompetitive inhibitor; purified Hhat, 125I-iodo-palmitoylCoA titrated, 38μM ShhN
Sequence of Hhat (Q5VTY9 whole entry): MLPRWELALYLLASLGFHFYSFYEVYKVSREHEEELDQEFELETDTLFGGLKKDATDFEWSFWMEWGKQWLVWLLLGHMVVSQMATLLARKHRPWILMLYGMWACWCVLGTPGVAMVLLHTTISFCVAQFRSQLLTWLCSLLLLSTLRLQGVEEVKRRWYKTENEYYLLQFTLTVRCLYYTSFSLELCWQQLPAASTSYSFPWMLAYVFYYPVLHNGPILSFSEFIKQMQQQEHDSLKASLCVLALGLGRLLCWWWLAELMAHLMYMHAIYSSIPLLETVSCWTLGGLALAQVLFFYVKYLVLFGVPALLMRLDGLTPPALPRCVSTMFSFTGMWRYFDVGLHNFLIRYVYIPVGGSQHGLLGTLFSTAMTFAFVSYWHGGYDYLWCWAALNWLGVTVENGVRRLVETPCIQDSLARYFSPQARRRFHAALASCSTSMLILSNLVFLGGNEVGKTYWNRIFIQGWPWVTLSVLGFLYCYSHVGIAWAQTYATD

[2] = tested on: Hhat-mediated Shh palmitoylation in COS-1 cells; assay: Shh palmitoylation in COS-1 cells; format: cell-based
How it was run: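 COS-1 cells transfected with Shh and HA-Hhat given test compound or DMSO overnight or from the start of […] serum starvation (DMEM, 2% dialyzed FCS). Labeled 4 h at 37°C with 15–30 μCi/ml 125I-iodo-palmitate. Lysed in RIPA, ultracentrifuged, immunoprecipitated 16 h at 4°C, SDS-PAGE with western blot and phosphorimaging. Duplicates, repeated at least three times.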

palmitoylation of H-Ras = assay: H-Ras palmitoylation in COS-1 cells; format: cell-based; details: COS-1 cells expressing H-Ras N17
How it was run: (§1)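 COS-1 cells co-transfected with Shh and HA-Hhat plus H-Ras or Fyn. Test compound or DMSO was added the night before or at the start of serum starvation. Cells were starved 1 h in DMEM with 2% dialyzed FCS, then labeled with 15–30 μCi/ml 125I-iodo-palmitate for 4 h at 37°C. Lysates in RIPA were cleared at 100,000xg, immunoprecipitated 16 h at 4°C, run on 12.5% SDS-PAGE and phosphorimaged. Duplicates, repeated ≥3 times.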

palmitoylation of Fyn = assay: Fyn palmitoylation in COS-1 cells; format: cell-based; details: COS-1 cells expressing Fyn
How it was run: as §1

myristoylation of c-Src = assay: c-Src myristoylation in COS-1 cells; format: cell-based; details: COS-1 cells expressing c-Src
How it was run: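 COS-1 cells were transfected with Shh, HA-Hhat and Src, with test compound or DMSO added the night before or at the start of starvation. After 1 h starvation in DMEM with 2% dialyzed FCS, 30 μCi/ml 125I-iodo-tridecanoate was added for 4 h at 37°C. RIPA lysates were cleared at 100,000xg, immunoprecipitated overnight at 4°C, resolved on 12.5% SDS-PAGE and quantified by phosphorimager. Duplicates, ≥3 repeats.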

Porcupine = biological target: T1, Porcupine (Mus musculus, UniProt Q9JJJ7); assay: Wnt3a fatty acylation by Porcupine in L Wnt-3a cells; format: cell-based; details: Mouse L Wnt-3a cells, FLAG-Porcupine
T1 sequence (Q9JJJ7 1-461): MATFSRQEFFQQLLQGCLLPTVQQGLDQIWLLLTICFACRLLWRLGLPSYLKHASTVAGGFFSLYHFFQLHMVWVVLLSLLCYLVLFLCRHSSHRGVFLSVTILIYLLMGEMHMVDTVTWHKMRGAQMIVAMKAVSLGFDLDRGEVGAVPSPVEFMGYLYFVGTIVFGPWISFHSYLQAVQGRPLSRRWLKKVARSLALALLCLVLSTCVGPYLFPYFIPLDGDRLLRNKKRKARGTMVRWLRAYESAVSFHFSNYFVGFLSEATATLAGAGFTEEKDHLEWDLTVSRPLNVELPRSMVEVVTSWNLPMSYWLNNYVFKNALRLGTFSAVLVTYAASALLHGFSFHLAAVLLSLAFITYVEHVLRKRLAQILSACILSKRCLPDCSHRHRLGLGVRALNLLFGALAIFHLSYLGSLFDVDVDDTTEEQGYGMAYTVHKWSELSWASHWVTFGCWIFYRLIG
How it was run: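 Mouse L-Wnt3a cells transfected with 6 μg FLAG-Porcupine or empty vector. After 48 h, serum-starved 3 h in DMEM with 2% dialyzed FCS plus DMSO, 10 μM test compound or 100 nM reference Porcupine inhibitor. Labeled 6 h with 40 μCi 125I-iodo-pentadecanoate. Wnt3a and FLAG-Porcupine immunoprecipitated 16 h at 4°C, then SDS-PAGE, western blot, phosphorimaging. Duplicates, repeated three times.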

[3] = tested on: Shh and Hhat in COS-1 cells; assay: Shh autoprocessing, Shh/Hhat levels and localization in COS-1 cells; format: cell-based; details: 10µM, 5h
How it was run: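 COS-1 cells were transfected with Shh and HA-Hhat and reseeded on coverslips after 24 h. A day later they were fixed in 4% paraformaldehyde for 20 min and permeabilized with 0.2% Triton X-100. After blocking in 3% BSA, cells took rabbit anti-Shh (1:100) and mouse anti-HA (1:200) for 1 h, then Alexa-conjugated secondaries and Hoechst for 45 min. Confocal imaging at 63X: 5–10 images per slide, ≥2 slides per condition, three experiments. Protein levels by Western blot.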

[4] = tested on: Gli1 activation in Shh Light II cells; assay: Gli luciferase reporter assay in Shh Light II cells; format: cell-based; details: 10 μM RU-SKI 43, 24 h
How it was run: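 Shh Light II cells (stable Gli1 luciferase reporter) grown to confluence, moved to 0.5% serum medium, and exposed 24 h to DMSO or 10 μM test compound, with or without 100 nM SAG or 1 μg/mL Shh (C24II). Dual firefly/Renilla luciferase read in lysates. FL/RL ratio normalized to cells given DMSO or compound alone; experiment done at least twice.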

[5] = tested on: Shh signaling in SuFu−/− cells; assay: Gli luciferase reporter assay in SuFu-/- cells; format: cell-based, murine; details: 10 μM, 24h
How it was run: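 SuFu−/− mouse embryonic fibroblasts transfected with wild-type or mutant 8XGliBS-firefly luciferase plus pRL-TK Renilla plasmids. Reseeded 24 h later, grown to confluence, then given DMSO or 10 μM test compound for 24 h. Dual luciferase measured in lysates as FL/RL ratio; mean ± SD (n=2–4), experiment run at least twice.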

[6] = tested on: paracrine Shh signaling in C3H10T1/2 cells; assay: C3H10T1/2 alkaline phosphatase reporter assay; format: cell-based
How it was run: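 C3H10T1/2 reporter cells and COS-1 cells transfected with HA-Hhat and Shh plasmids plated alone or cocultured (4:1), 24 h at 37°C. Medium then switched to DMSO or 10 μM test compound for 72 h, with re-addition at 48 h. Alkaline phosphatase measured in lysates with a fluorogenic FDP substrate kit, read over 30 min at 5-min intervals; mean ± SD, n=3.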

[7] = Half-life in mouse plasma after IV administration; format: in vivo

## Cc1c(C(=O)Nc2ccc(N3C[C@@H](C)O[C@@H](C)C3)nc2)cccc1-c1ccc(OC(F)(F)F)cc1 [LDE225, reference compound]
[1]
  Gli-responsive luciferase activation (FL/RL ratio): blocked luciferase activation

## CCC(C)CNCC(=O)N1CCc2sccc2C1COc1cccc(C)c1 (stereo not shown) [RU-SKI 43, 2-((2-methylbutyl)amino)-1-(4-((m-tolyloxy)methyl)-6,7-dihydrothieno[3,2-c]pyridin-5(4H)-yl)ethanone]
Hhat
  Ki: 6.9 µM
[2]; COS-1 cells expressing HA-Hhat and Shh, 0, 10 or 20 μM, 5 h
  Inhibition of Shh palmitoylation in cells: Dose-dependent inhibition
[2]; COS-1 cells expressing HA-Hhat and Shh, 25 μM compound, 16 h
  Radiolabel incorporation into ShhN in cells: strongly inhibited
[2]; COS-1 cells transfected with Shh only, 10 µM
  Palmitoylation of Shh by endogenous Hhat: inhibited
[2]; transfected COS-1 cells, increasing amounts of Hhat, 10µM
  Effect of Hhat overexpression on inhibition of Shh palmitoylation: reduced the ability of RU-SKI 43 to inhibit Shh palmitoylation
[2]; transfected COS-1 cells, increasing amounts of Porcupine, 10µM
  Effect of Porcupine overexpression on inhibition of Shh palmitoylation: no effect
Palmitoylation of H-Ras
  Palmitoylation of H-Ras: Neither palmitoylation of H-Ras and Fyn nor myristoylation of c-Src was affected
Palmitoylation of Fyn
  Palmitoylation of Fyn: Neither palmitoylation of H-Ras and Fyn nor myristoylation of c-Src was affected
Myristoylation of c-Src
  Myristoylation of c-Src: Neither palmitoylation of H-Ras and Fyn nor myristoylation of c-Src was affected
Porcupine; 10 μM
  Fatty acylation of Wnt3a by Porcupine: does not inhibit Porcupine; also recorded: no effect
[3]
  Shh autoprocessing, steady-state levels of Shh and Hhat, subcellular localization of Shh and Hhat: did not alter
[1]
  Gli-responsive luciferase activation (FL/RL ratio): blocks Gli activation; also recorded: blocked luciferase activation
[1]; Shh-transfected NIH 3T3 cells, 10µM RU-SKI 43 with 100nM SAG or 1µg/mL Shh (C24II), 24h
  Rescue of the inhibitory effect with SAG or Shh (C24II): not able to rescue
[4]; 100 nM SAG
  Effect on activation of Gli1 by SAG: does not affect exogenous Shh pathway activation; also recorded: no effect
[4]; 1μg/mL Shh (C24II)
  Effect on activation of Gli1 by recombinant Shh (C24II): does not affect exogenous Shh pathway activation; also recorded: no effect
[5]
  Effect on Shh signaling in SuFu−/− cells: does not affect Shh pathway activation; also recorded: no effect
[6]; C3H10T1/2 cocultured with COS-1 expressing Shh and Hhat, 10 μM, 72h
  Alkaline phosphatase (AP) activity: blocks paracrine Shh signaling; also recorded: reduced to baseline
[7]
  half-life: 17 min

## CNC1CCC(N(Cc2cccc(-c3ccncc3)c2)C(=O)c2sc3ccccc3c2Cl)CC1 (stereo not shown) [SAG, reference compound]
[1]; Shh-expressing NIH 3T3 cells, 100nM SAG
  Gli1 activation in untreated Shh-expressing cells: neither SAG (Supplementary Fig. 8) nor overexpression of Smo[17] activated Gli1 to levels higher than those achieved with Shh alone

## Cc1cc(-c2ccc(CC(=O)Nc3ccc(-c4cccnc4)cc3)cc2)ccn1 [Wnt C59, reference compound]
Porcupine; 100 nM
  Fatty acylation of Wnt3a by Porcupine: blocked radiolabel incorporation

B1: Noggin: the BMP inhibitor Noggin (protein, UniProt Q13253 28-232, looked up)
Noggin: QHYLHIRPAPSDNLPLVDLIEHPDPIFDPKEKDLNETLLRSLLGGHYDPGFMATSPPEDRPGGGGGAAGGAEDLAELDQLLRQRPSGAMPSEIKGLEFSEGLAQGKKQRLSKKLRRKLQMWLWSQTFCPVLYAWNDLGSRFWPRYVKVGSCFSKRSCSVPEGMVCKPSKSVHLTVLRWRCQRRGGQRCGWIPIQYPIISECKCSC
[6]; BMP inhibitor control, concentration not given
  Alkaline phosphatase (AP) activity: no effect
